Experimental data reported in ChEMBL document CHEMBL1122125, “Synthesis and in vivo antitumor activity of potential 5-fluorouracil prodrugs” (1982).

Key:
[1] = system: Mus musculus; test: Antitumor activity was determined for average 7-day weight change against P-388 leukemia in mice at a dose of 150 mg/kg; type: functional
Outline: (§1)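 Male B6D2F1J mice given 10⁶ P-388 cells ip on day 0, then treated ip once daily on days 1-4 (qd × 4), 5 mice per dose group. Compounds dosed in sterile saline, except one lipophilic thioether given in 10% Tween 80. Mice weighed on days 1 and 7; mean weight per mouse on day 1 and 7-day weight change reported in g and as percent.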

[2] = system: Mus musculus; test: Antitumor activity was determined for average weight on day 1 against P-388 leukemia in mice at a dose of 150 mg/kg; type: functional; outline: as §1
[3] = system: L1210; test: Evaluated for cytotoxicity against L1210 mouse leukemia cells; type: functional; conditions: read-out: ID50 (the source's name)
Outline: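 L1210 murine leukemia cells in Eagle's minimal essential medium with 15% fetal calf serum, streptomycin (100 μg/mL), penicillin (100 units/mL) and 0.05 mM 2-mercaptoethanol. Cells counted by Coulter counter after 48 h exposure. ID50 is the 50% growth-inhibitory dose. Triplicate assays, standard deviation ±10%.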

[4] = system: Mus musculus; test: Antitumor activity was determined for median survival of mice against P-388 leukemia in mice at a dose of 150 mg/kg; type: functional
Outline: (§2)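 Male B6D2F1J mice implanted ip with 10⁶ P-388 cells on day 0; test agents given ip on days 1–4 (qd × 4) in sterile saline, or in 10% Tween 80 for the lipophilic thioether. Groups of 5 treated mice, with 10–17 untreated controls per experiment. Mice weighed on days 1 and 7 to give the 7-day weight change in g and %. Survival recorded in days as median and range.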

[5] = system: Mus musculus; test: Antitumor activity was determined for 7-day average percent weight change against P-388 leukemia in mice at a dose of 75 mg/kg; type: functional; outline: as §1
[6] = system: Mus musculus; test: Antitumor activity was determined for median survival of mice against P-388 leukemia in mice at a dose of 600 mg/kg; type: functional; outline: as §2
[7] = system: Mus musculus; test: Antitumor activity was determined for survival range of mice against P-388 leukemia in mice at a dose of 300 mg/kg; type: functional; outline: as §2
[8] = system: Mus musculus; test: Percent increase in life span against P-388 leukemia in mice was determined at a dose of 75 mg/kg; type: functional; conditions: P388
Outline: (§3)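 Male B6D2F1J mice, 5 per dose group, received 10⁶ P-388 cells ip on day 0. Dosing was ip qd × 4 on days 1-4 in sterile saline, or 10% Tween 80 for the butyl thioether. Median survival times of treated (T) and untreated control (C, 10-17 mice) groups were compared: %ILS = [(T/C) − 1]100. Weights taken on days 1 and 7.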

[9] = system: Mus musculus; test: Antitumor activity was determined for survival range of mice against P-388 leukemia in mice at a dose of 150 mg/kg; type: functional; outline: as §2
[10] = system: Mus musculus; test: Antitumor activity was determined for average weight on day 1 against P-388 leukemia in mice at a dose of 75 mg/kg; type: functional
Outline: (§4)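 Male B6D2F1J mice, groups of 5, inoculated ip with 10⁶ P-388 cells on day 0. Drug given ip on days 1-4 (qd × 4) in sterile saline, or in 10% Tween 80 for the poorly water-soluble thioether. Average weight per mouse recorded on day 1, with reweighing on day 7 for percent weight change. Untreated control groups had 10-17 animals per experiment.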

[11] = system: Mus musculus; test: Antitumor activity was determined for median survival of mice against P-388 leukemia in mice at a dose of 75 mg/kg; type: functional; outline: as §2
[12] = system: Mus musculus; test: Antitumor activity was determined for average 7-day weight change against P-388 leukemia in mice at a dose of 75 mg/kg; type: functional; outline: as §1
[13] = system: Mus musculus; test: Antitumor activity was determined for average 7-day weight change against P-388 leukemia in mice at a dose of 300 mg/kg; type: functional; outline: as §1
[14] = system: Mus musculus; test: Percent increase in life span against P-388 leukemia in mice was determined at a dose of 300 mg/kg; type: functional; conditions: P388; outline: as §3
[15] = system: Mus musculus; test: Antitumor activity was determined for survival range of mice against P-388 leukemia in mice at a dose of 600 mg/kg; type: functional; outline: as §2
[16] = system: Mus musculus; test: Antitumor activity was determined for average weight on day 1 against P-388 leukemia in mice at a dose of 600 mg/kg; type: functional; outline: as §4
[17] = system: Mus musculus; test: Antitumor activity was determined for 7-day average percent weight change against P-388 leukemia in mice at a dose of 300 mg/kg; type: functional; outline: as §1
[18] = system: Mus musculus; test: Antitumor activity was determined for average weight on day 1 against P-388 leukemia in mice at a dose of 300 mg/kg; type: functional; outline: as §4
[19] = system: Mus musculus; test: Antitumor activity was determined for 7-day average percent weight change against P-388 leukemia in mice at a dose of 150 mg/kg; type: functional; outline: as §1
[20] = system: Mus musculus; test: Antitumor activity was determined for median survival of mice against P-388 leukemia in mice at a dose of 300 mg/kg; type: functional; outline: as §2
[21] = system: Mus musculus; test: Percent increase in life span against P-388 leukemia in mice was determined at a dose of 600 mg/kg; type: functional; conditions: P388; outline: as §3
[22] = system: Mus musculus; test: Antitumor activity was determined for survival range of mice against P-388 leukemia in mice at a dose of 75 mg/kg; type: functional
Outline: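 Male B6D2F1J mice, 5 per dose group, implanted ip with 10⁶ P-388 leukemia cells on day 0. Drug given ip daily on days 1-4 (qd × 4) in sterile saline, or in 10% Tween 80 for the butyl thioether. Survival range recorded in days. Untreated control groups had 10-17 animals per experiment. Mice weighed on days 1 and 7.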

[23] = system: Mus musculus; test: Percent increase in life span against P-388 leukemia in mice was determined at a dose of 150 mg/kg; type: functional; conditions: P388; outline: as §3
[24] = system: P388; test: Percent increase in life span against P-388 leukemia in mice was determined at a dose of 30 mg/kg; type: functional; conditions: Mus musculus; outline: as §3
[25] = system: P388; test: Percent increase in life span against P-388 leukemia in mice was determined at a dose of 15 mg/kg; type: functional; conditions: Mus musculus; outline: as §3
[26] = system: P388; test: Antitumor activity was determined for median survival of mice against P-388 leukemia in mice at a dose of 30 mg/kg; type: functional, Mus musculus; outline: as §2
[27] = system: P388; test: Antitumor activity was determined for 7-day average percent weight change against P-388 leukemia in mice at a dose of 30 mg/kg; type: functional, Mus musculus; outline: as §2
[28] = system: P388; test: Antitumor activity was determined for average 7-day weight change against P-388 leukemia in mice at a dose of 30 mg/kg; type: functional, Mus musculus; outline: as §2
[29] = system: P388; test: Antitumor activity was determined for 7-day average percent weight change against P-388 leukemia in mice at a dose of 15 mg/kg; type: functional, Mus musculus; outline: as §2
[30] = system: P388; test: Antitumor activity was determined for average weight on day 1 against P-388 leukemia in mice at a dose of 30 mg/kg; type: functional, Mus musculus; outline: as §2
[31] = system: P388; test: Antitumor activity was determined for survival range of mice against P-388 leukemia in mice at a dose of 30 mg/kg; type: functional, Mus musculus; outline: as §2
[32] = system: P388; test: Antitumor activity was determined for average weight on day 1 against P-388 leukemia in mice at a dose of 15 mg/kg; type: functional, Mus musculus; outline: as §2
[33] = system: P388; test: Antitumor activity was determined for average 7-day weight change against P-388 leukemia in mice at a dose of 15 mg/kg; type: functional, Mus musculus; outline: as §2
[34] = system: P388; test: Antitumor activity was determined for median survival of mice against P-388 leukemia in mice at a dose of 15 mg/kg; type: functional, Mus musculus; outline: as §2
[35] = system: P388; test: Antitumor activity was determined for survival range of mice against P-388 leukemia in mice at a dose of 15 mg/kg; type: functional, Mus musculus; outline: as §2

Structure (SMILES): CCCCSC[C@H]1OC(n2cc(F)c(=O)[nH]c2=O)[C@H](O)[C@@H]1O (stereo partly specified)
- Average weight [1]: 1.4 g mouse-1
- Average weight [2]: 27.8 g mouse-1
- IC50 [3]: 270 µM
- Survival median [4]: 11
- Weight change [5]: 8%
- Survival median [6]: 4
- Survival range [7]: 11
- ILS at 75 mg/kg [8]: -9%
- Survival range [9]: 10
- Average weight [10]: 26.6 g mouse-1
- Survival median [11]: 11
- Average weight [12]: 2 g mouse-1
- Average weight [13]: -0.4 g mouse-1
- ILS at 300 mg/kg [14]: -9%
- Survival range [15]: 3
- Average weight [16]: 26.4 g mouse-1
- Weight change [17]: -1%
- Average weight [18]: 28 g mouse-1
- Weight change [19]: 5%
- Survival median [20]: 11
- ILS at 600 mg/kg [21]: -67%
- Survival range [22]: 11
- ILS at 150 mg/kg [23]: -9%

Structure (SMILES): O=c1[nH]cc(F)c(=O)[nH]1 [FLUOROURACIL]
- ILS at 30 mg/kg [24]: 91%
- IC50 [3]: 1 µM
- ILS at 15 mg/kg [25]: 73%
- Survival median [26]: 21
- Weight change [27]: -13%
- Average weight [28]: -3.2 g mouse-1
- Weight change [29]: 2%
- Average weight [30]: 24.2 g mouse-1
- Survival range [31]: 11
- Average weight [32]: 24.4 g mouse-1
- Average weight [33]: 0.4 g mouse-1
- Survival median [34]: 19
- Survival range [35]: 15
